Rows were chosen to be rich in hits. Some 3.5% of all compounds tested hit in one or more screens of this group.
MrgX1 PAM: human MrgX1 positive allosteric modulation, primary screen; B-score at 10 µM; AID 588675; MrgX1-HEK293, Fluo-4 calcium flux, FDSS; stronger effect = higher value; Q96LB2; hit rate 0.63% among 310,000;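 active = plate-corrected calcium response at least 3 library SD above typical, normal starting fluorescence, not activating the receptor alone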;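 also: compound read alongside a low EC10 to EC30 dose of BAM8-22 agonist; peak minus trough fluorescence over baseline measured at the second addition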
Target sequence (Q96LB2 whole entry, looked up): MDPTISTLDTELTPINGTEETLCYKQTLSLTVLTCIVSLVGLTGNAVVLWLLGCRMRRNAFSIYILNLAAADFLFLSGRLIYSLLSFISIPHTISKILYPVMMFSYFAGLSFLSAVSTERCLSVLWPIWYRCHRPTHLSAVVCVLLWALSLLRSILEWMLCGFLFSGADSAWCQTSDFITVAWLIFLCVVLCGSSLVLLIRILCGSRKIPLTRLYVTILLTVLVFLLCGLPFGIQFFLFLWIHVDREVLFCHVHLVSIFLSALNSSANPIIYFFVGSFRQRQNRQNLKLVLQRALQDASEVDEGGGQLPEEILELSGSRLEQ
RGS4 block: inhibitors of human RGS4; P49798; HEK293 M3R/RGS4 inducible, Fluo-4 calcium flux; stronger effect = higher value; triggered by carbachol at its EC20; B-score at 10 µM; hit rate 0.45% among 310,000; AID 463165;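 active = B-score, a plate-corrected calcium signal, over three deviations above library mean, with baseline fluorescence within five deviations of library mean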;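 also: RGS4 expression induced by doxycycline in cells with stable M3 receptor; B-score is computed from the integrated fluorescence ratio over baseline after carbachol; higher B-score means a larger calcium signal and so more RGS4 inhibition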
Target sequence (P49798 whole entry, looked up): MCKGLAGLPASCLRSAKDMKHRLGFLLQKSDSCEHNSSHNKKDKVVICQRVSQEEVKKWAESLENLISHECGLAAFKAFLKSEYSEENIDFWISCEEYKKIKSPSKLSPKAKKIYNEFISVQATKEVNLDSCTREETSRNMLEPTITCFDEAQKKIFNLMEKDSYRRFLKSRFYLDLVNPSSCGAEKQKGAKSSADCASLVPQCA
MrgX1 ag: activates human MrgX1 receptor signaling; Q96LB2; MrgX1-HEK293 cells, Fluo-4 calcium fluorescence, agonist mode; stronger effect = higher value; B-score at 10 µM; hit rate 0.44% among 310,000;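 active = calcium response B-score plate-corrected fluorescence ratio at least 3 library SD, with starting fluorescence B-score inside 5 SD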
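Material: MrgX1-expressing HEK293 cells / Dosing: compound as first of three additions / Incubation: overnight seeding, then 1 h dark dye loading / Signal: Fluo-4 NW calcium fluorescence / Evaluation: B-scored fluorescence response ratio / Benchmarks: positive and negative control wells on each plate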
MrgX1 antagonist: antagonists of human MrgX1 receptor; hit rate 1.3% among 310,000; Q96LB2; B-score at 10 µM; MRGX1-HEK293 calcium flux, Fluo-4, BAM8-22 antagonism; stronger effect = lower value; AID 588676;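 active = calcium-response B-score plate-corrected more than 3 library SD below zero, starting fluorescence within 5 deviations, no agonist response on first addition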;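 also: peak minus trough fluorescence over baseline after final BAM8-22 challenge near maximal dose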
RGS4 pot: RGS4 potentiation or activation; HEK293 M3R/inducible RGS4, carbachol calcium flux Fluo4; stronger effect = lower value; AID 463111; B-score at 10 µM; hit rate 0.92% among 310,000;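 active = B-score of the integrated calcium signal more than 4 SD below the library mean, with starting fluorescence not abnormally high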;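 also: negative B-score means reduced calcium response which marks RGS4 activation or potentiation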
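Reagent: ECmax carbachol challenge; Test system: M3R-expressing HEK293 line, RGS4 induced by doxycycline; Schedule: overnight RGS4 induction, 30 min dye load 37 °C, 20 min compound RT; Detection: calcium dye Fluo4 fluorescence; Read-out: Agonist-evoked peak-minus-minimum fluorescence over baseline, integrated ratio, B score.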
Large screens that a line does not name were inactive; ! = not active in a repeat.

CN(C)CCCN1c2ccccc2Sc2ccc(C(F)(F)F)cc21	RGS4 pot -8.33
Cc1ccc(/C=C2/Sc3ccccc3N(CC(=O)NCC3CCCO3)C2=O)cc1 (stereo not given)	RGS4 pot -7.4
Cc1cnc(Sc2ncccc2[N+](=O)[O-])nc1	none
COc1ccc(C(=O)N=C2SC3CS(=O)(=O)CC3N2Cc2ccccc2)cc1OC (stereo not given)	none
COCCNc1nc(SC)nc2sc3c(c12)CCN(C)C3	none
C/C(=N\O)c1ncc(C(F)(F)F)cc1Cl	none
Cn1nc(CC(=O)Nc2ncc(Br)s2)c2ccccc2c1=O	MrgX1 PAM 8.9
Cc1cc(C)n2nc(SCC(=O)Nc3c(C)n(C)n(-c4ccccc4)c3=O)nc2n1	MrgX1 antagonist -4.6
CCOC(=O)C1CCCN(C(=O)Cn2cnc3sc(C)c(S(=O)(=O)N4CCOCC4)c3c2=O)C1 (stereo not given)	none
O=[N+]([O-])c1ccc(NC(=S)NCCc2ccc(F)cc2)cc1	MrgX1 ag 30
O=C(N/N=C/C=C/c1ccccc1)NC1CCCCC1	none
CCc1ccc(CNC(=O)c2cc3c(C)nc4ccccc4c3o2)cc1	none
CN(C)CCOC(c1ccccc1)c1ccccc1 (tested in a mixture with another compound)	none
O=C(CN(Cc1ccccc1F)C(=O)c1csnn1)NCc1ccc2c(c1)OCO2	none
O=C(OC1CCCCC1)c1ccc(NC(=O)C2CCCCC2)cc1	RGS4 pot -7
O=C(O)CCCCCN1C(=O)/C(=C/c2ccncc2)SC1=S	MrgX1 ag 32
Nc1cc(C(=O)O)c(N)c2c1C(=O)c1ccccc1C2=O	MrgX1 antagonist -5.7
Cc1cc(C(=O)N/N=C/C=C/c2ccc([N+](=O)[O-])cc2)n[nH]1	none
CCCCCCCNC(=O)C1(CC2CC(c3ccc(Cl)cc3)=NO2)CCN(C(=O)CCCCCBr)CC1 (stereo not given)	none
COc1cc(/C=C2\SC(=S)N(Nc3ccccc3)C2=O)ccc1O	none
Cc1c(CC(=O)O)c(=O)oc2c(C)c(OCc3ccc(F)cc3F)ccc12	none
O=C(c1nn(Cc2ccccc2)c(=O)c2ccccc12)N1CCc2ccccc2C1	RGS4 pot -8.5
COc1ccc(CNC(=O)Cn2ncn3cccc3c2=O)cc1	none
Nc1ncn(C2O[C@H](CO)[C@@H](O)[C@H]2O)c(=O)n1 (stereo not given in full)	none (no result: RGS4 block, RGS4 pot)
COc1cc2ccccc2cc1C(=O)Nc1sc2c(c1C(N)=O)CCN(C(C)C)C2	RGS4 pot -7.5
CNCc1ccccc1Sc1ccc(O)c(O)c1	MrgX1 antagonist -5.7, RGS4 pot -7.5
CC(C)c1ccc(NC(=O)CN2CCN(C(=O)C3CCCO3)CC2)cc1 (stereo not given)	none
COc1ccccc1C(=O)NNC(=S)NC(=O)c1sc2ccccc2c1Cl	MrgX1 ag 36, RGS4 pot -8.7
COc1ccc(Cl)cc1C(=O)NNC(=S)NC(=O)c1ccc(F)c(F)c1	MrgX1 antagonist -5.9
Cc1c(NS(=O)(=O)c2cccc(C(=O)O)c2)c(=O)n(-c2ccccc2)n1C	none
O=C(O)c1cc(S(=O)(=O)N(Cc2ccccc2)c2ccc(Cl)cc2)ccc1Cl	none
O=C1CC(c2ccc(Cl)c([N+](=O)[O-])c2)c2ccc3ccccc3c2N1 (stereo not given)	MrgX1 antagonist -7.5
CN(CC(=O)Nc1cccc(F)c1)C(=O)c1cc(-c2ccccc2)nc2ccccc12	none
CC(C)c1ccccc1NC(=O)COC(=O)c1c2c(nc3ccccc13)CCN(Cc1ccccc1)C2	RGS4 pot -8.1
O=[N+]([O-])c1ccc(C2CCCC/C2=N/OCc2ccccc2F)c([N+](=O)[O-])c1 (stereo not given)	RGS4 pot -7.7
C#CCOCCOCCOCCNc1nc(N2CCN(C(=O)CCCCCCCCCCNC(=O)[C@H](CO)n3cc(CCCSC)nn3)CC2)nc(N2CCN(C(=O)CCCCCCCCCCNC(=O)[C@H](CCCN=C(N)N)n3cc(C[C@@H](C)CC)nn3)CC2)n1	none (no result: RGS4 block, RGS4 pot)
CCCCC1(C)OC(=O)C(=Cc2ccc(N(CC)CC)cc2)C(=O)O1 (stereo not given)	MrgX1 ag 44.1
N#C/C(=C\c1ccc(Sc2nc3ccccc3[nH]2)o1)c1ccccc1	MrgX1 antagonist -4.8
Cc1nn(CC(=O)NCc2ccccc2Cl)c(C)c1[N+](=O)[O-]	none
Nc1c(C(=O)c2ccccc2)oc2ccccc12	none
Cc1ccc(CNC(=O)C2CCCCN2S(=O)(=O)c2ccccc2)cc1 (stereo not given)	none
O=C(NCc1cccc(Br)c1)C1CC(c2ccc(C(F)(F)F)cc2)=NO1 (stereo not given)	none
CC(C)(C)c1cc(O)c(C(C)(C)C)cc1O	MrgX1 ag 41.5, RGS4 pot -8.54
CCNc1nc(N2CCCC2)nc(N2CCCC2)n1	none
COc1c(CC=C(C)C)c(O)cc2oc(=O)c3c4ccc(O)cc4oc3c12	MrgX1 antagonist -10.7
COc1ccc(/C(O)=C/C(=O)C(=O)NNC(=O)C(O)(c2ccccc2)c2ccccc2)cc1	MrgX1 antagonist -4.8
CCn1c(=O)c(C(=O)NNC(=O)c2ccc(Cl)cc2Cl)c(O)c2ccccc21	MrgX1 ag 69, RGS4 pot -7.8
CNc1nc(OC)nc(N(C#N)CN2C(=O)c3ccccc3S2(=O)=O)n1	none
N#C/C(=C/c1ccc(N2CCCCC2)o1)C(=O)Nc1ccc(Cl)cc1	MrgX1 antagonist -7.8
CCN(/N=C/C=C/c1ccccc1)c1cc(=O)n(C)c(=O)[nH]1	MrgX1 antagonist -5.61
CCOc1ccccc1NC(=O)C(Sc1nnnn1C)c1ccccc1 (stereo not given)	none
O=[N+]([O-])c1ccc(Cl)c(C[n+]2cccc3ccccc32)c1	none
CC(Oc1ccc(Br)cc1)C(=O)NNC(=O)CCN1CCN(c2ccccc2)CC1 (stereo not given)	none
CCCCCc1cc(=O)oc2c(C(CCN3CCCC3)c3cc(OC)c(OC)c(OC)c3)c(OC)cc(OC)c12 (stereo not given)	MrgX1 antagonist -5.3
CC1(C)CCCN(C(=O)N2c3ccccc3Sc3ccccc32)C1	RGS4 pot -9.2
CCOC(=O)Cc1csc(NC(=O)c2cccc(Cl)c2)n1	none
CCc1nn2c(=O)cc(COc3ccc(/C=C4\C(=N)N5N=C(C)SC5=NC4=O)cc3)nc2s1	MrgX1 PAM 9.4, MrgX1 antagonist -4.5
COc1ccc(C(=O)NN2CCCCC2)cc1OC	MrgX1 antagonist -5
COCCN1Cc2cccc(C(=O)NCc3cccs3)c2C1=O	none
COc1cccc(C2=CC(c3ccc(N(C)C)cc3)n3ncnc3N2)c1 (stereo not given)	MrgX1 ag 48
CC(=O)c1ccc(N(CC(=O)NC2CCCCC2)C(=O)CNC(=O)c2ccco2)cc1	none
C/C(=C\C(=O)c1ccc(Br)cc1)Nc1cccc(Cl)c1	RGS4 pot -8.09
